In PMC4857835 (Investigative Ophthalmology & Visual Science, 2016):

How the values were obtained:
thrombin = thrombin (Homo sapiens, UniProt P00734); test: Trypsin-like protease enzyme activity assay; assay type: biochemical
Procedure, shortened: (§1)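 Each human protease (plasmin, thrombin, trypsin, KLK1, factor XIa) is run with a suitable fluorogenic substrate. Km comes from a standard Michaelis-Menten transformation, and assays run at substrate Km. Fluorescence is read over 5 min and the linear rate per min is expressed as % activity. IC50 is 50% inhibition of uninhibited activity, and fold selectivity is relative to the human PKal IC50.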

[1] = tested on: VEGF-induced retinal thickening; test: VEGF-induced retinal thickening in mice; assay type: in vivo, WT mice (C57Bl/6); conditions: 1.60 mg/kg/d s.c. osmotic pump, VEGF 100 ng/eye
trypsin = test: Trypsin-like protease enzyme activity assay; assay type: biochemical, human
Procedure, shortened: as §1

[2] = molecular target: rat PKal (plasma kallikrein) (Rattus norvegicus, UniProt P14272); test: PKal protease activity assay, fluorogenic substrate H-D-Pro-Phe-Arg-AFC; assay type: biochemical
Sequence of rat PKal (plasma kallikrein) (P14272 391-638 limits assumed): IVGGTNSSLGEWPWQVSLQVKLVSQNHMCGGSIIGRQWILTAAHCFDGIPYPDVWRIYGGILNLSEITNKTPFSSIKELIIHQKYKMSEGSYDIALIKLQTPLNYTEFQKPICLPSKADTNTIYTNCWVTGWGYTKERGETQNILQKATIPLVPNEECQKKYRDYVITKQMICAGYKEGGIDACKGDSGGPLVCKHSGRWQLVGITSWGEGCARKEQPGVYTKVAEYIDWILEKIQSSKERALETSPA
Sequence of rat PKal (plasma kallikrein) (P14272 20-390 partner limits assumed): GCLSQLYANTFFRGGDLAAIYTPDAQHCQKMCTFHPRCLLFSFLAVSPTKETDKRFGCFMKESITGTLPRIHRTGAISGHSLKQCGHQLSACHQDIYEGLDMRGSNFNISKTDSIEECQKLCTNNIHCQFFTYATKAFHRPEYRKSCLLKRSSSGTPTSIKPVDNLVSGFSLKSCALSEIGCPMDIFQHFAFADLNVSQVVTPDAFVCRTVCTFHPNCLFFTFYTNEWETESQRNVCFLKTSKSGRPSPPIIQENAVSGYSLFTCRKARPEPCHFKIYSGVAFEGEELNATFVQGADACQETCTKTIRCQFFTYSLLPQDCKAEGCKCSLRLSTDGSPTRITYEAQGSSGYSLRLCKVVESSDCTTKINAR
Procedure, shortened: (§2)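 Purified mouse or rat plasma kallikrein with fluorogenic H-D-Pro-Phe-Arg-AFC at substrate Km, with test compound present. Liberated fluorescence is monitored over 5 min and the linear rate per min is calculated. IC50 is the inhibitor concentration giving 50% inhibition of uninhibited enzyme activity (100%).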

factor XIa = factor XIa (Homo sapiens, UniProt P03951); test: Trypsin-like protease enzyme activity assay; assay type: biochemical
Sequence of factor XIa (P03951 388-625 limits assumed): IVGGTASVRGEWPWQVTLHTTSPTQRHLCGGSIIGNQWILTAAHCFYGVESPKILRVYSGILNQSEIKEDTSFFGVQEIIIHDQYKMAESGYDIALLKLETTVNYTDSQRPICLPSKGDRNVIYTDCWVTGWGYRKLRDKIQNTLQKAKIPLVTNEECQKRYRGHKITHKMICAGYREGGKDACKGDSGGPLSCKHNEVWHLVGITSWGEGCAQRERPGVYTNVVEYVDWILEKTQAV
Sequence of factor XIa (P03951 19-387 partner limits assumed): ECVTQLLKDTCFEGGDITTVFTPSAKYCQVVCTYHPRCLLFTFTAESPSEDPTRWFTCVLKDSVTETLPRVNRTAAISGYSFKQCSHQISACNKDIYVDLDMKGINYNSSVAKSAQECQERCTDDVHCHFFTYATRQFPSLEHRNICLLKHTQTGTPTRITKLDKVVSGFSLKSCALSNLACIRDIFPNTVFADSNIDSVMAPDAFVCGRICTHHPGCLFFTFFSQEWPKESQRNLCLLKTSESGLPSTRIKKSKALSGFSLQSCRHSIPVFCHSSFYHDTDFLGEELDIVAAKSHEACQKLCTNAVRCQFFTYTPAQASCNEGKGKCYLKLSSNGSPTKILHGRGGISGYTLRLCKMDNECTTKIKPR
Procedure, shortened: as §1

KLK1 tissue kallikrein = KLK1 tissue kallikrein (Homo sapiens, UniProt P06870); test: Trypsin-like protease enzyme activity assay; assay type: biochemical
Sequence of KLK1 tissue kallikrein (P06870 25-262): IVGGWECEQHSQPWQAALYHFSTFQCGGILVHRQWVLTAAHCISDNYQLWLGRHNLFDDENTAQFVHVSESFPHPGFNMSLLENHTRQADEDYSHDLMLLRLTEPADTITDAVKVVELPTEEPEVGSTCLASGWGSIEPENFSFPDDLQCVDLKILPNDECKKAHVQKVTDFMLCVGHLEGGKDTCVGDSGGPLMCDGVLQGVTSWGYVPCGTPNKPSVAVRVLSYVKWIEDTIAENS
Procedure, shortened: as §1

[3] = In vivo pharmacokinetics following subcutaneous dosing; set-up: species or system male SD rats; conditions: male, SD, rat, plasma, sc, 10 mg/kg
[4] = molecular target: mouse PKal (plasma kallikrein) (Mus musculus, UniProt P26262); test: PKal protease activity assay, fluorogenic substrate H-D-Pro-Phe-Arg-AFC; assay type: biochemical
Sequence of mouse PKal (plasma kallikrein) (P26262 391-638 limits assumed): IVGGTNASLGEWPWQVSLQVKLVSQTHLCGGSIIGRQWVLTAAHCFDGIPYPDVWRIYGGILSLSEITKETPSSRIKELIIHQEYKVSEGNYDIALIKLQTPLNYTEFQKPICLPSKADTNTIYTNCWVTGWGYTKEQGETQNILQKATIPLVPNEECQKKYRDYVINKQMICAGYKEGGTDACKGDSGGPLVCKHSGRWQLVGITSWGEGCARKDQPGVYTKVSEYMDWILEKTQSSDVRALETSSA
Sequence of mouse PKal (plasma kallikrein) (P26262 20-390 partner limits assumed): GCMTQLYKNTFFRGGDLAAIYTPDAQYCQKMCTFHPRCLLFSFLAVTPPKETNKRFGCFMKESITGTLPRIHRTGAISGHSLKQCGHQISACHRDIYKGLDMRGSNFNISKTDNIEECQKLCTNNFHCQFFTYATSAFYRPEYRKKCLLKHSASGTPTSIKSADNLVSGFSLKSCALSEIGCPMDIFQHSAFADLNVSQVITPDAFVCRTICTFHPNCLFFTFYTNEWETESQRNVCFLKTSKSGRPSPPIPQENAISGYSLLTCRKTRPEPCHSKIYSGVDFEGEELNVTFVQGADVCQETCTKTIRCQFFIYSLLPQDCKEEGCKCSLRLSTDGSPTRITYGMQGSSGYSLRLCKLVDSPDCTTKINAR
Procedure, shortened: as §2

[5] = molecular target: human PKal (plasma kallikrein) (Homo sapiens, UniProt P03952); test: PKal protease activity assay, fluorogenic substrate H-D-Pro-Phe-Arg-AFC; assay type: biochemical
Sequence of human PKal (plasma kallikrein) (P03952 391-638 limits assumed): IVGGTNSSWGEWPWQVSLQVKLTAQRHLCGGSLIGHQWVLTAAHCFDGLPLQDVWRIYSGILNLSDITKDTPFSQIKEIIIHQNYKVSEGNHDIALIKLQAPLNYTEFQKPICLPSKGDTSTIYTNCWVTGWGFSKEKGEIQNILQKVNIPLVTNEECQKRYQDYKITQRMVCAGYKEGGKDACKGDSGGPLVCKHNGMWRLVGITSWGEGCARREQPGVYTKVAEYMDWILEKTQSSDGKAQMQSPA
Sequence of human PKal (plasma kallikrein) (P03952 20-390 partner limits assumed): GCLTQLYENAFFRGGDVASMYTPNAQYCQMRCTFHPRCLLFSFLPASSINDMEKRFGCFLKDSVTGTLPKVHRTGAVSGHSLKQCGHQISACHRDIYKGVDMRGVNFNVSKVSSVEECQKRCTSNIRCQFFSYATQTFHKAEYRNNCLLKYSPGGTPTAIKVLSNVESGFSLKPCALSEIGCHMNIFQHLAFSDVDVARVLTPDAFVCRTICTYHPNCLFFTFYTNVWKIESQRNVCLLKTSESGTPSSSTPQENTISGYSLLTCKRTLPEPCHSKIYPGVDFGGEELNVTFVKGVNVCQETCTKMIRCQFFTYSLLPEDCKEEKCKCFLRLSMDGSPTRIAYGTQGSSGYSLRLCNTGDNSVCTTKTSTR
Procedure, shortened: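 Purified human plasma kallikrein with fluorogenic H-D-Pro-Phe-Arg-AFC at its Km concentration, plus test compound. Fluorescence is followed over 5 min and the linear rate per min is taken. IC50 is the concentration giving 50% inhibition of uninhibited activity (100%). Fold selectivity is each related protease's IC50 relative to the human PKal IC50.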

[6] = tested on: VEGF-induced retinal thickening; test: VEGF-induced retinal thickening in rats; assay type: in vivo, Sprague-Dawley rats; conditions: 0.58 mg/kg/d s.c. osmotic pump, VEGF 10 ng/eye, 48 hours, P < 0.001
Procedure, shortened: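 Male Sprague-Dawley rats (10 weeks) got test compound 0.58 mg/kg/d or vehicle (10% PEG400 in PBS) by s.c. osmotic pump, started 1 day before 5 µL intravitreal VEGF 10 ng/eye or PBS. SD-OCT (2.5×2.5 mm volume centred on the optic nerve head) gave RPE-to-RNFL thickness 800 µm from centre at baseline, 24 and 48 h. Change from baseline was compared with vehicle-treated rats.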

plasmin = plasmin (Homo sapiens, UniProt P00747); test: Trypsin-like protease enzyme activity assay; assay type: biochemical
Sequence of plasmin (P00747 581-810 limits assumed): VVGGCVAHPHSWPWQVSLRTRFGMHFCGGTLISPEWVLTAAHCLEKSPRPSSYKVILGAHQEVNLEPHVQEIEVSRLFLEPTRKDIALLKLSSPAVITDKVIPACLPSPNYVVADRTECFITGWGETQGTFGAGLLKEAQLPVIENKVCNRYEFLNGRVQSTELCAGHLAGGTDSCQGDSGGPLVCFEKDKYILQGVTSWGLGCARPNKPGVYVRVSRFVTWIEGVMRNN
Sequence of plasmin (P00747 97-580 partner limits assumed): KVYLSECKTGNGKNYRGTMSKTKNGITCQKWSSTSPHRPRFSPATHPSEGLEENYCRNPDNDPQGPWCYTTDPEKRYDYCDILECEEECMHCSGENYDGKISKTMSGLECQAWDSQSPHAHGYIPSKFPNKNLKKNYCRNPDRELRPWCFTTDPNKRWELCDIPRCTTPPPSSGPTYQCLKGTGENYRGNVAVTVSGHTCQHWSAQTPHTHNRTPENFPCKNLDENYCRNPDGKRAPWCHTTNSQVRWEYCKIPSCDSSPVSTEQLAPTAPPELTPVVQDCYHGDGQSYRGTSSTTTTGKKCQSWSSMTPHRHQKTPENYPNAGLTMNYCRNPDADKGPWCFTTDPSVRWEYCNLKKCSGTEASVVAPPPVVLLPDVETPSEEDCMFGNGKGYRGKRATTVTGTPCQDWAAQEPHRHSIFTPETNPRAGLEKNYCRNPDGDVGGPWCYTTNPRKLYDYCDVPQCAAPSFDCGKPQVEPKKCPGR
Procedure, shortened: as §1

CCOc1ccc(C[C@@H](N)C(=O)N[C@@H](Cc2ccccc2)C(=O)NC2CCN(C(=N)N)CC2)cc1.O=C(O)C(F)(F)F.O=C(O)C(F)(F)F [VA999272, (R)-2-amino-N-[(S)-1-(1-carbamimidoyl-piperidin-4-ylcarbamoyl)-2-phenyl-ethyl]-3-(4-ethoxy-phenyl)-propionamide ditrifluoroacetate]
IC50 (thrombin): 9.1 µM
Fold selectivity to human PKal (thrombin; thrombin IC50 vs human PKal IC50): 2291
reduction of VEGF effect on retinal thickness vs vehicle-treated ([1]; 24 hours, P = 0.039): 36%
reduction of VEGF effect on retinal thickness vs vehicle-treated ([1]; 48 hours, P < 0.001): 57%
IC50 (trypsin; read-out: Mean IC50 Trypsin, substrate at Km): 38.9 µM
Fold selectivity to human PKal (trypsin; trypsin IC50 vs human PKal IC50): 9772
IC50 [2]: 0.00654 ± 0.00076 µM
IC50 (factor XIa): > 10 µM
Fold selectivity to human PKal (factor XIa; factor XIa IC50 vs human PKal IC50): >2513
IC50 (KLK1 tissue kallikrein): 33.5 µM
Fold selectivity to human PKal (KLK1 tissue kallikrein; KLK1 IC50 vs human PKal IC50): 8414
Cmax [3]: 974 ng/mL
Tmax [3]: 1.5 h
half-life [3]: 3.55 h
IC50 [4]: 0.00118 ± 0.00025 µM
IC50 [5]: 0.00398 ± 0.00361 µM
Fold selectivity to human PKal ([5]; PKal itself (reference)): 1
selectivity to PKal over closely related trypsin-like serine proteases ([5]; vs KLK1, factor XIIa, factor XIa, thrombin, plasmin, trypsin): > 1000 fold
reduction of VEGF-induced retinal thickening vs vehicle-treated [6]: 53%
IC50 (plasmin): 23.1 µM
Fold selectivity to human PKal (plasmin; plasmin IC50 vs human PKal IC50): 5821
